Measurements: PMC11066580 (Inorganic chemistry, 2024)

Experiments:
cysteine cathepsins = test: Cathepsin activity in lysates of treated 4T1 cells, substrate Z-Phe-Arg-AMC; assay type: cell-based, murine; conditions: 1 μM, 4 h, then 1 h, relative to vehicle control
Method in brief: (§1)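 4T1 cells were given vehicle, 1 μM test compound, or 1 μM E64d (permeable positive control) for 4 h. Medium was then replaced, and cells received green light (520–525 nm) for 10 min or were kept dark, then incubated 1 h. Substrate 100 μM final; AMC fluorescence (ex 360/em 430 nm) read every 30 s for 5 min at 37 °C; % activity vs vehicle.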

CTSB = CTSB (Mus musculus, UniProt P10605); test: Cathepsin activity in lysates of treated 4T1 cells, substrate Z-Arg-Arg-AMC; assay type: cell-based, murine; conditions: 1 μM, 4 h, then 1 h, relative to vehicle control
Chain of CTSB (P10605 80-339): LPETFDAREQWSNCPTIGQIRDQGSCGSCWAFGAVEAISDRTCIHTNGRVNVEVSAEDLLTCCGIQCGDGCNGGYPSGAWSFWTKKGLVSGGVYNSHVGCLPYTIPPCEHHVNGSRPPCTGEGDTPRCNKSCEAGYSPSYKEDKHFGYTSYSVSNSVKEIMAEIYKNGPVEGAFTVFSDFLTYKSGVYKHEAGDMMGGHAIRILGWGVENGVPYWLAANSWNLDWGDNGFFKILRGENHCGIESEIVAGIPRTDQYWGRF
Method in brief: as §1

[1] = Preliminary phototoxicity screen with green light; assay type: cell-based; conditions: green light (520–525 nm); data not shown

Row | Percent activity of cysteine cathepsins, substrate Z-Arg-Arg-AMC, Dark (CTSB; dark) | Percent activity of cysteine cathepsins, substrate Z-Arg-Arg-AMC, Light (CTSB; green light 10 min) | Molecule | Percent activity of cysteine cathepsins, substrate Z-Phe-Arg-AMC, Dark (cysteine cathepsins; dark) | Percent activity of cysteine cathepsins, substrate Z-Phe-Arg-AMC, Light (cysteine cathepsins; green light 10 min) | phototoxicity in preliminary screen [1]
1 | <5% | <5% | CCOC(=O)[C@H]1O[C@@H]1C(=O)N[C@@H](CC(C)C)C(=O)NCCC(C)C [Compound E64d] | 18 ± 4% | 21 ± 4% | –
2 | – | – | [Ru(dppn)(dqpy)-(py)](PF6)2 | – | – | showed phototoxicity
